Results reported in ChEMBL document CHEMBL1141363, “Synthesis and evaluation of novel heterocyclic MMP inhibitors” (Bioorg Med Chem Lett, 2007).

Assays:
[1] = molecular target: T1, Interstitial collagenase (Homo sapiens, UniProt P03956); assay: Inhibition of MMP1
T1 sequence (P03956 whole entry): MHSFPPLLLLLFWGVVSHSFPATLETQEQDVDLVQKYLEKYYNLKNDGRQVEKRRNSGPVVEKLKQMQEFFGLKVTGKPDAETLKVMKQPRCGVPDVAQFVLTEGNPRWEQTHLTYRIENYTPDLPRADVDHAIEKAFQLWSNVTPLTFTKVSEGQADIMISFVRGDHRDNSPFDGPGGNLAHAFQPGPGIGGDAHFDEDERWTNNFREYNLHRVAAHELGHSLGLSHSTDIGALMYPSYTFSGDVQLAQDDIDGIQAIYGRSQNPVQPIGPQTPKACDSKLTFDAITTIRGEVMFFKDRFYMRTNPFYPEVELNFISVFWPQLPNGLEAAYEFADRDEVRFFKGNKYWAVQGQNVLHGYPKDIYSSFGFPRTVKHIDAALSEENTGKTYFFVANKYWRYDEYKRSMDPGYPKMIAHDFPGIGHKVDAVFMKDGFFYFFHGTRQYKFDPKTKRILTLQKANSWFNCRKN
In short: (§1)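 Catalytic domains used at final levels of 85 nM (MMP-1), 24 nM (MMP-2), 18 nM (MMP-9) and 84 nM (MMP-12). Each enzyme was premixed with compound (serial 1:2 dilutions, 150 to 1.2) for 30 min at 37 °C. Substrate was added in 50 mM Hepes with 5 mM CaCl2 and 0.05% w/w Brij-35, pH 7.5, then incubated 30 min. Fluorescence read at ex 328/em 393 nm over 45 min, every 50 s.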

[2] = molecular target: 72 kDa type IV collagenase (Homo sapiens, UniProt P08253); assay: Inhibition of MMP2; in short: as §1
[3] = molecular target: Matrix metalloproteinase-9 (Homo sapiens, UniProt P14780); assay: Inhibition of MMP9; in short: as §1
[4] = molecular target: Macrophage metalloelastase (Homo sapiens, UniProt P39900); assay: Inhibition of MMP12; in short: as §1
Chain of Macrophage metalloelastase (P39900 whole entry): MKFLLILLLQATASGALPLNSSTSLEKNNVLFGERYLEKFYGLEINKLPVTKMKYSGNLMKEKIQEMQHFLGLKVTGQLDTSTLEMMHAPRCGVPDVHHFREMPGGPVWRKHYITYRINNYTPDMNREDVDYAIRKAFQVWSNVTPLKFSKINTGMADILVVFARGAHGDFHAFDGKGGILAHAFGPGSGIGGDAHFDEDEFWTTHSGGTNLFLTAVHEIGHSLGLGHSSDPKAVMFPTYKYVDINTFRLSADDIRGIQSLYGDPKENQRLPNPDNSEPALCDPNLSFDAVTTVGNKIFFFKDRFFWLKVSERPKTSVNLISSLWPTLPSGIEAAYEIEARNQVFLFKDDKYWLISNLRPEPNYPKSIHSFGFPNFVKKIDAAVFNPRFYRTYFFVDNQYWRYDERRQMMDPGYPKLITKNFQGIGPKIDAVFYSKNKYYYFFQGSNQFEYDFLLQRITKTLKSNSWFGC

Chain of 72 kDa type IV collagenase (P08253 whole entry): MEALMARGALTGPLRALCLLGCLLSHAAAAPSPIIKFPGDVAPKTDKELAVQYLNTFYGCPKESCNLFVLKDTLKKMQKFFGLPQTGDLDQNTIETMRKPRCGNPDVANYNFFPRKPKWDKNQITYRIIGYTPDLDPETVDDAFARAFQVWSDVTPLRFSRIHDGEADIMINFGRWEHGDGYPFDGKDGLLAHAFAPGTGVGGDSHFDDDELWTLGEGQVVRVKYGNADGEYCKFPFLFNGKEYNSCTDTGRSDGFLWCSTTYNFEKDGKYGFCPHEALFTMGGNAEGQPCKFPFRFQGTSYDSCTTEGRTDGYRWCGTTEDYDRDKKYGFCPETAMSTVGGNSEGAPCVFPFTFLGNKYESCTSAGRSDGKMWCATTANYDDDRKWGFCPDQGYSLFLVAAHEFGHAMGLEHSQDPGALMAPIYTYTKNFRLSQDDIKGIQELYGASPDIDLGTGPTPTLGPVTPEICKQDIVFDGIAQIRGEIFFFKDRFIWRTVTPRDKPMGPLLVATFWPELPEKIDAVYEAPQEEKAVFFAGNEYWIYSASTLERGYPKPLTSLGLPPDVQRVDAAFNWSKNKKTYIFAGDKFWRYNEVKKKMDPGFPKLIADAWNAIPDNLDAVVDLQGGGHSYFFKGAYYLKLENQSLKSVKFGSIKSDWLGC
Chain of Matrix metalloproteinase-9 (P14780 whole entry): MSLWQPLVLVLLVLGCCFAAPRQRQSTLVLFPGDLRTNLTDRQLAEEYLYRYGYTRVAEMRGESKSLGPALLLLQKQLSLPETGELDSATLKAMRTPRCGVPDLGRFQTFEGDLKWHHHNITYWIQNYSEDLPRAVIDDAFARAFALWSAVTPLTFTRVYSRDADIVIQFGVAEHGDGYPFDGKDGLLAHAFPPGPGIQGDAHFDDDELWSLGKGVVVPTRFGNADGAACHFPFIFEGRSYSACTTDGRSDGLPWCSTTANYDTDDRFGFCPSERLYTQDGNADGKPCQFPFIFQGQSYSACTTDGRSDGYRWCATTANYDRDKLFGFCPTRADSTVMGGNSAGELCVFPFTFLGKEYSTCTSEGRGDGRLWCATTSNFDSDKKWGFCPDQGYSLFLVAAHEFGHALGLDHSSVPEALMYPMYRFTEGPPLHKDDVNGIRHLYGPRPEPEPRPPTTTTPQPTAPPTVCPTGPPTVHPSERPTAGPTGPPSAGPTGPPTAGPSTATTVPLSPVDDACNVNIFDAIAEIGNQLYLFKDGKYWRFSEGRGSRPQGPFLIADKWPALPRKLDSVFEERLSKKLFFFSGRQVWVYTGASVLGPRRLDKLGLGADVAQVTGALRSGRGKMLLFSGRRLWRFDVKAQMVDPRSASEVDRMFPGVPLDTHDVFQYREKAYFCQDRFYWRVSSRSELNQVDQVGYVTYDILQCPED

IC50 [1]	IC50 [2]	IC50 [3]	IC50 [4]	Compound
35 µM	66 µM	60 µM	60 µM	O=C(OCc1c(F)cccc1F)c1cccc(=O)[nH]1
41 µM	69 µM	71 µM	20 µM	O=C(OCc1cc(F)cc(F)c1)c1cccc(=O)[nH]1
23 µM	71 µM	3 µM	65 µM	O=C(OCc1ccc(F)cc1)c1cccc(=O)[nH]1
22 µM	68 µM	67 µM	31 µM	O=C(OCc1cccc(Br)c1)c1cccc(=O)[nH]1
64 µM	71 µM	76 µM	68 µM	O=C(OCc1ccccc1F)c1cccc(=O)[nH]1
26 µM	69 µM	68 µM	47 µM	O=C(OCc1ccc(Cl)cc1)c1cccc(=O)[nH]1
46 µM	111 µM	90 µM	76 µM	O=C(Oc1ccco1)c1cccc(=O)[nH]1
30 µM	86 µM	67 µM	56 µM	O=C(OCc1cc(F)c(F)cc1F)c1cccc(=O)[nH]1
47 µM	69 µM	81 µM	68 µM	O=C(OCCc1ccccc1)c1cccc(=O)[nH]1
39 µM	65 µM	67 µM	62 µM	O=C(Oc1ccsc1)c1cccc(=O)[nH]1
70 µM	70 µM	85 µM	100 µM	O=C(OCc1cc(F)ccc1F)c1cccc(=O)[nH]1
16 µM	39 µM	33 µM	31 µM	O=C(OCc1c(F)cc(F)cc1F)c1cccc(=O)[nH]1
19 µM	57 µM	59 µM	44 µM	O=C(OCc1ccccc1Br)c1cccc(=O)[nH]1
50 µM	103 µM	66 µM	68 µM	CCCCCOC(=O)c1cccc(=O)[nH]1
86 µM	90 µM	73 µM	70 µM	O=C(OC/C=C/c1ccccc1)c1cccc(=O)[nH]1
69 µM	70 µM	88 µM	69 µM	COc1cccc(COC(=O)c2cccc(=O)[nH]2)c1
32 µM	101 µM	94 µM	71 µM	O=C(OC1CCCCC1)c1cccc(=O)[nH]1
99 µM	110 µM	100 µM	105 µM	COc1ccc(COC(=O)c2cccc(=O)[nH]2)cc1
51 µM	69 µM	81 µM	68 µM	O=C(OCc1ccccc1Cl)c1cccc(=O)[nH]1
19 µM	64 µM	69 µM	63 µM	O=C(OCc1c(F)c(F)c(F)c(F)c1F)c1cccc(=O)[nH]1
59 µM	> 150 µM	127 µM	79 µM	O=C(OCCOc1ccccc1)c1cccc(=O)[nH]1
65 µM	73 µM	68 µM	69 µM	Cc1ccc(COC(=O)c2cccc(=O)[nH]2)cc1
37 µM	72 µM	69 µM	67 µM	CC(C)=CCOC(=O)c1cccc(=O)[nH]1
28 µM	70 µM	50 µM	16 µM	O=C(OCc1cccc(F)c1)c1cccc(=O)[nH]1
25 µM	66 µM	62 µM	51 µM	O=C(OC1CCC1)c1cccc(=O)[nH]1

The next lines start with the molecule.

Compound	IC50 [1]	IC50 [2]	IC50 [3]	IC50 [4]
O=C(OCc1cccc(C(F)(F)F)c1)c1cccc(=S)[nH]1	134 µM	110 µM	126 µM	134 µM
CCCCCCOC(=O)c1cccc(S)n1	115 µM	85 µM	109 µM	105 µM
c1ccc(Cn2cc(C3=NCCO3)nn2)cc1	> 150 µM	> 150 µM	> 150 µM	> 150 µM
O=C(OCCc1ccccc1)c1cccc(=S)[nH]1	120 µM	119 µM	107 µM	117 µM
c1ccc(CCCn2cc(C3=NCCO3)nn2)cc1	> 150 µM	> 150 µM	> 150 µM	> 150 µM
O=C(Oc1cccc2ccccc12)c1cccc(=S)[nH]1	> 150 µM	98 µM	> 150 µM	> 150 µM
c1cncc(Cc2nnn[nH]2)c1	> 150 µM	48 µM	> 150 µM	> 150 µM
O=C(OCCCCOc1ccccc1)c1cccc(S)n1	138 µM	63 µM	83 µM	78 µM
O=C(Oc1ccc2ccccc2c1)c1cccc(=O)[nH]1	75 µM	125 µM	103 µM	97 µM
O=C(Oc1ccsc1)c1cccc(S)n1	108 µM	77 µM	90 µM	93 µM
C(=C\c1ccccc1)/Cn1cc(C2=NCCO2)nn1	> 150 µM	149 µM	> 150 µM	61 µM
c1ccc(CCn2nnc(Cc3cccnc3)n2)cc1	> 150 µM	> 150 µM	> 150 µM	> 150 µM
COc1ccc(COC(=O)c2cccc(S)n2)cc1	108 µM	91 µM	95 µM	96 µM
O=C(OCc1cccc(Oc2ccccc2)c1)c1cccc(=O)[nH]1	68 µM	> 150 µM	> 150 µM	118 µM
O=C(OCc1ccc(C(F)(F)F)cc1)c1cccc(=O)[nH]1	24 µM	112 µM	101 µM	64 µM
COc1cccc(COC(=O)c2cccc(S)n2)c1	86 µM	90 µM	93 µM	78 µM
c1ccc(CCCn2nnc(Cc3cccnc3)n2)cc1	> 150 µM	> 150 µM	> 150 µM	> 150 µM
c1ccc(CCn2cc(C3=NCCO3)nn2)cc1	> 150 µM	> 150 µM	> 150 µM	> 150 µM
Cc1cccc(COC(=O)c2cccc(S)n2)c1	> 150 µM	7 µM	7 µM	70 µM

Compound	IC50 [1]	IC50 [2]	IC50 [3]	IC50 [4]
O=C(OCc1c(F)cccc1F)c1cccc(=S)[nH]1	92 µM	66 µM	101 µM	127 µM
O=C(OCCCc1ccccc1)c1cccc(=S)[nH]1	95 µM	100 µM	112 µM	85 µM
O=C(OCc1ccc(Oc2ccccc2)cc1)c1cccc(S)n1	114 µM	93 µM	110 µM	109 µM
O=C(OC1CCC1)c1cccc(S)n1	135 µM	> 150 µM	137 µM	> 150 µM
O=C(OCc1cccc(F)c1)c1cccc(S)n1	119 µM	124 µM	107 µM	151 µM
O=C(OCc1cc(F)c(F)cc1F)c1cccc(=S)[nH]1	124 µM	90 µM	105 µM	106 µM
C1=C(n2cc(C3=NCCO3)nn2)CCCC1	> 150 µM	> 150 µM	> 150 µM	> 150 µM
O=C(OC1CCCCC1)c1cccc(S)n1	102 µM	73 µM	91 µM	87 µM
O=C(OCc1ccccc1)c1cccc(S)n1	101 µM	85 µM	88 µM	82 µM
c1ccc(Cn2nnc(Cc3cccnc3)n2)cc1	> 150 µM	> 150 µM	> 150 µM	> 150 µM
CC(C)OC(=O)c1cccc(S)n1	121 µM	> 150 µM	132 µM	146 µM
O=C(Oc1cccc2ccccc12)c1cccc(=O)[nH]1	115 µM	109 µM	109 µM	111 µM
CCCCCCCn1cc(C2=NCCO2)nn1	> 150 µM	> 150 µM	> 150 µM	> 150 µM
O=C(OCCCCOc1ccccc1)c1cccc(=O)[nH]1	67 µM	90 µM	94 µM	82 µM
O=C(OCc1ccc(C(F)(F)F)cc1)c1cccc(=S)[nH]1	> 150 µM	125 µM	141 µM	94 µM
Cc1ccc(COC(=O)c2cccc(=S)[nH]2)cc1	> 150 µM	98 µM	119 µM	81 µM
C(=C\c1ccccc1)/Cn1nnc(Cc2cccnc2)n1	> 150 µM	> 150 µM	> 150 µM	> 150 µM
O=C(OCc1ccc(Cl)cc1)c1cccc(S)n1	126 µM	96 µM	112 µM	115 µM
